Measured values from ChEMBL document CHEMBL5325402, “Exploration of novel hexahydropyrrolo[1,2-e]imidazol-1-one derivatives as antiviral agents against ZIKV and USUV” (Eur J Med Chem, 2023).
≈ marks a conversion by molar mass, not a printed value. Where “and” joins values, the source holds several entries; their conditions need not be identical. Equal entries are not always repeated. Calls of active or inactive are those of the source. The rule behind the calls is not given here.

What was measured:
[1] = Cytotoxicity against African green monkey Vero cells infected with ZIKV HPF2013 pretreated with virus for 1 hr followed by infection of cells with compound treated-virus for 30 hrs by MTS assay; assay type: toxicity, cell-based; settings: chlorocebus sabaeus
Method in brief: (§1)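 MTS viability assay. Cells were treated under the same conditions as the antiviral assays. Absorbance was expressed as % of medium-only cells, and CC50 was derived from the curve. Seeding densities were 1.2 × 10^4/well for Vero, 1.3 × 10^4/well for A549 and 1.6 × 10^4/well for Huh7. DMEM with 2% FBS.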

[2] = Cytotoxicity against African green monkey Vero cells infected with ZIKV MR766 pretreated with virus for 1 hr followed by infection of cells with compound treated-virus for 30 hrs by MTS assay; assay type: toxicity, cell-based; settings: chlorocebus sabaeus; method in brief: as §1
[3] = Cytotoxicity against African green monkey Vero cells infected with USUV 3345 isolate Arb276 pretreated with virus for 1 hr followed by infection of cells with compound treated-virus for 20 hrs by MTS assay; assay type: toxicity, cell-based; settings: chlorocebus sabaeus; method in brief: as §1
[4] = Selectivity index, ratio of CC50 for African green monkey Vero cells infected with USUV 3345 isolate Arb276 to EC50 for USUV 3345 isolate Arb276 infected in African green monkey Vero cells; assay type: toxicity, cell-based; settings: read-out: Ratio CC50/EC50
Usutu virus [5] = test: Antiviral activity against USUV 3345 isolate Arb276 infected in African green monkey Vero cells assessed as reduction in viral replication pretreated with virus for 1 hr followed by infection of cells with compound treated-virus for 20 hrs by focus reduction assay; assay type: functional, organism-based
Zika virus [6] = test: Antiviral activity against ZIKV MR766 infected in African green monkey Vero cells assessed as reduction in viral replication pretreated with virus for 1 hr followed by infection of cells with compound treated-virus for 30 hrs by focus reduction assay; assay type: functional, organism-based
[7] = Selectivity index, ratio of CC50 for African green monkey Vero cells infected with ZIKV MR766 to EC50 for ZIKV MR766 infected in African green monkey Vero cells; assay type: toxicity, cell-based; settings: read-out: Ratio CC50/EC50
[8] = Selectivity index, ratio of CC50 for African green monkey Vero cells infected with ZIKV HPF2013 to EC50 for ZIKV HPF2013 infected in African green monkey Vero cells; assay type: toxicity, cell-based; settings: read-out: Ratio CC50/EC50
Zika virus [9] = test: Antiviral activity against ZIKV HPF2013 infected in African green monkey Vero cells assessed as reduction in viral replication pretreated with virus for 1 hr followed by infection of cells with compound treated-virus for 30 hrs by focus reduction assay; assay type: functional, organism-based
Zika virus [10] = test: Antiviral activity against ZIKV MR766 infected in African green monkey Vero cells assessed as viral growth inhibition at 11 to 100 uM pretreated with virus for 1 hr followed by infection of cells with compound treated-virus for 30 hrs by focus reduction assay; assay type: functional, organism-based; settings: dose 11-100 µM, time 31.0 hrs
Method in brief: (§2)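 Screening focus reduction assay. Vero cells were seeded 1.2 × 10^4/well. ZIKV MR766 or USUV (MOI 0.02) was preincubated 1 h at 37 °C with 100, 33 or 11 μM compound, then added to cells for 30 h (ZIKV) or 20 h (USUV). Cells were fixed in acetone-methanol and immunostained with anti-flavivirus E 4G2 plus a peroxidase secondary. Foci counted microscopically; % infection versus DMSO-matched untreated wells. Medium contained 2% FBS.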

Usutu virus [11] = test: Antiviral activity against USUV 3345 isolate Arb276 infected in African green monkey Vero cells assessed as viral growth inhibition at 11 to 100 uM pretreated with virus for 1 hr followed by infection of cells with compound treated-virus for 20 hrs by focus reduction assay; assay type: functional, organism-based; settings: dose 11-100 µM, time 21.0 hrs; method in brief: as §2
[12] = Aqueous solubility in deionized water containing 1.38% DMSO; assay type: physicochemical
[13] = Solubility in DMSO at 25 degreeC; assay type: physicochemical
[14] = Solubility in i-propanol at 25 degreeC; assay type: physicochemical
Zika virus [15] = test: Antiviral activity against ZIKV MR766 infected in African green monkey Vero cells assessed as viral growth inhibition at 33 uM pretreated with virus for 1 hr followed by infection of cells with compound treated-virus for 30 hrs by focus reduction assay relative to control; assay type: functional; settings: time 31 hrs
Method in brief: (§3)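 Virus (MOI 0.02) preincubated with compound 1 h at 37 °C, then mixture put on Vero cells (1.2 × 10^4/well, seeded the day before) in DMEM with 2% FBS for 30 h (ZIKV) or 20 h (USUV) at 37 °C. Fixed in cold acetone-methanol, foci immunostained with anti-flavivirus E 4G2 antibody and counted. % infection is relative to DMSO-treated wells. Screen used 100, 33 and 11 μM.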

Usutu virus [16] = test: Antiviral activity against USUV 3345 isolate Arb276 infected in African green monkey Vero cells assessed as viral growth inhibition at 33 uM pretreated with virus for 1 hr followed by infection of cells with compound treated-virus for 20 hrs by focus reduction assay relative to control; assay type: functional; settings: Usutu virus, 3345, Vero, time 21 hrs; method in brief: as §3
Usutu virus [17] = test: Antiviral activity against USUV 3345 isolate Arb276 infected in human Huh-7 cells assessed as reduction in viral replication pretreated with virus for 1 hr followed by infection of cells with compound treated-virus for 20 hrs by focus reduction assay; assay type: functional, organism-based; settings: Usutu virus, 3345, Huh-7
Method in brief: (§4)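 Dose-response: serial dilutions (100 to 0.13 μM) preincubated 1 h at 37 °C with virus (MOI 0.02), then added to cells for 20 h (USUV) or 30 h (ZIKV) in 2% FBS DMEM. Cells per well: Vero 1.2 × 10^4, A549 1.3 × 10^4, Huh7 1.6 × 10^4. Foci immunostained and counted. EC50/EC90 fitted by variable-slope sigmoidal curve, mean of three independent experiments.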

[18] = Cytotoxicity against human A549 cells infected with ZIKV MR766 pretreated with virus for 1 hr followed by infection of cells with compound treated-virus for 30 hrs by MTS assay; assay type: toxicity, cell-based; method in brief: as §1
Usutu virus [19] = test: Antiviral activity against USUV 3345 isolate Arb276 infected in human A549 cells assessed as reduction in viral replication pretreated with virus for 1 hr followed by infection of cells with compound treated-virus for 20 hrs by focus reduction assay; assay type: functional, organism-based; settings: Usutu virus, 3345, A549; method in brief: as §4
[20] = Cytotoxicity against human Huh-7 cells infected with ZIKV MR766 pretreated with virus for 1 hr followed by infection of cells with compound treated-virus for 30 hrs by MTS assay; assay type: toxicity, cell-based; method in brief: as §1
[21] = Cytotoxicity against human Huh-7 cells infected with USUV 3345 isolate Arb276 pretreated with virus for 1 hr followed by infection of cells with compound treated-virus for 20 hrs by MTS assay; assay type: toxicity, cell-based; method in brief: as §1
Zika virus [22] = test: Antiviral activity against ZIKV MR766 infected in human A549 cells assessed as reduction in viral replication pretreated with virus for 1 hr followed by infection of cells with compound treated-virus for 30 hrs by focus reduction assay; assay type: functional, organism-based; method in brief: as §4
Zika virus [23] = test: Antiviral activity against ZIKV MR766 infected in human Huh-7 cells assessed as reduction in viral replication pretreated with virus for 1 hr followed by infection of cells with compound treated-virus for 30 hrs by focus reduction assay; assay type: functional, organism-based; method in brief: as §4
[24] = Cytotoxicity against human A549 cells infected with USUV 3345 isolate Arb276 pretreated with virus for 1 hr followed by infection of cells with compound treated-virus for 20 hrs by MTS assay; assay type: toxicity, cell-based; method in brief: as §1

Which results are given for `C=C1/C(=C\C=C2/CCC[C@]3(C)[C@@H]([C@H](C)/C=C/C=C/C(O)(CC)CC)CC[C@@H]23)C[C@@H](O)C[C@@H]1O` [SEOCALCITOL]?
CC50 at 31 h [1]: 11 µM; CC50 at 31 h [2]: 11 µM; CC50 at 21 h [3]: 11.9 µM; selectivity ratio [4]: 6; EC50 (Usutu virus [5]; vero): 2.13 µM and 9.94 µM; EC50 (Zika virus [6]): 7.51 µM; selectivity ratio [7]: 1.5; selectivity ratio [8]: 3.9; EC50 (Zika virus [9]): 2.83 µM

With `O=C1[C@@H]2CCCN2[C@@H](c2ccco2)N1Nc1ccc([N+](=O)[O-])cc1` as the compound, how does the Activity (Zika virus [10]) read?
The Activity was “inactive”.

What about the Activity (Usutu virus [11]) of the same compound?
Its Activity is “inactive”.

Which results are given for `COc1cc([C@H]2N(c3ccc([N+](=O)[O-])cc3)C(=O)[C@@H]3CCCN32)ccc1O`?
solubility [12]: 518 µg/mL (≈ 1.4 mM); solubility [13]: 37500 µg/mL (≈ 102 mM); solubility [14]: 1170 µg/mL (≈ 3.17 mM)

What does the source list for `COc1cc([C@H]2N(Nc3ccc([N+](=O)[O-])cc3)C(=O)[C@@H]3CCCN32)ccc1O`?
Activity (Zika virus [10]): inactive; Activity (Usutu virus [11]): inactive

For `COc1ccc([C@H]2N(c3ccc([N+](=O)[O-])cc3)C(=O)[C@@H]3CCCN32)cc1OC`, which Activity (Zika virus [10]) is on record?
The Activity was “inactive”.

What about the Activity (Usutu virus [11]) of the same compound?
The Activity was “inactive”.

Which inhibition at 33 µM (Zika virus [15]) does the source give for `COc1cc([C@H]2N(Nc3ccccc3)C(=O)[C@@H]3CCCN32)ccc1O` here?
The inhibition at 33 µM was < 50%.

And the inhibition at 33 µM (Usutu virus [16])?
The inhibition at 33 µM was < 50%.

With `O=C1[C@@H]2CCCN2[C@@H](Cc2ccc(O)cc2)N1c1ccc([N+](=O)[O-])cc1` as the compound, how does the Activity (Zika virus [10]) read?
The Activity was “inactive”.

What about the Activity (Usutu virus [11]) of the same compound?
The Activity was “inactive”.

What does the source list for `O=C1[C@@H]2CCCN2[C@@H](Cc2ccc(O)c(O)c2)N1c1ccc([N+](=O)[O-])cc1`?
Activity (Zika virus [10]): inactive; Activity (Usutu virus [11]): inactive

For `O=C1[C@@H]2CCCN2[C@@H](c2cccc(O)c2)N1c1ccc([N+](=O)[O-])cc1`, which Activity (Zika virus [10]) is on record?
Its Activity is “inactive”.

What about the Activity (Usutu virus [11]) of the same compound?
Its Activity is “inactive”.

With `COc1ccc(C[C@H]2N(Nc3ccc([N+](=O)[O-])cc3)C(=O)[C@@H]3CCCN32)cc1OC` as the compound, how does the Activity (Zika virus [10]) read?
Its Activity is “inactive”.

And the Activity (Usutu virus [11])?
Its Activity is “inactive”.

Which Activity (Zika virus [10]) does the source give for `O=C1[C@@H]2CCCN2[C@@H](c2ccc(O)c(O)c2)N1c1ccc([N+](=O)[O-])cc1` here?
Its Activity is “inactive”.

What about the Activity (Usutu virus [11]) of the same compound?
Its Activity is “inactive”.

Which results are given for `COc1cc(C[C@H]2N(c3ccc([N+](=O)[O-])cc3)C(=O)[C@@H]3CCCN32)ccc1O`?
Activity (Zika virus [10]): inactive; Activity (Usutu virus [11]): inactive

Which Activity (Zika virus [10]) does the source give for `COc1ccc([C@H]2N(c3ccc([N+](=O)[O-])cc3)C(=O)[C@@H]3CCCN32)cc1O` here?
Its Activity is “inactive”.

And the Activity (Usutu virus [11])?
The Activity was “inactive”.

Which Activity (Zika virus [10]) does the source give for `COc1ccc(C[C@H]2N(c3ccc([N+](=O)[O-])cc3)C(=O)[C@@H]3CCCN32)cc1O` here?
The Activity was “inactive”.

What about the Activity (Usutu virus [11]) of the same compound?
Its Activity is “inactive”.

Which EC50 (Usutu virus [17]) does the source give for `CCN(CC)CCCC(C)Nc1ccnc2cc(Cl)ccc12` (stereo unspecified) [CHLOROQUINE] here?
The EC50 was 4.82 µM.

What about the EC90 (Usutu virus [17]; time 21 hrs) of the same compound?
The EC90 was 11.8 µM.

And the CC50 at 31 h [18]?
The CC50 at 31 h was 80.5 µM.

And the EC50 (Usutu virus [19])?
The EC50 was 4.24 µM.

What about the EC90 (Usutu virus [19]; time 21 hrs) of the same compound?
The EC90 was 60.1 µM.

What about the CC50 at 31 h [2] of the same compound?
The CC50 at 31 h was 136 µM.

What about the CC50 at 21 h [3] of the same compound?
Its CC50 at 21 h is 115 µM.

And the CC50 at 31 h [20]?
Its CC50 at 31 h is 58.5 µM.

What about the CC50 at 21 h [21] of the same compound?
Its CC50 at 21 h is 75.5 µM.

What about the EC50 (Zika virus [22]) of the same compound?
The EC50 was 5.99 µM.

What about the EC90 (Zika virus [22]; time 31 hrs) of the same compound?
The EC90 was 50.3 µM.

What about the EC50 (Usutu virus [5]; Usutu virus, 3345, Vero) of the same compound?
The EC50 was 8.3 µM.

And the EC90 (Usutu virus [5]; Usutu virus, 3345, Vero, time 21 hrs)?
Its EC90 is 28.2 µM.

And the EC50 (Zika virus [23]; MR766, Huh-7)?
Its EC50 is 0.95 µM.

And the EC90 (Zika virus [23]; MR766, Huh-7, time 31 hrs)?
Its EC90 is 2.36 µM.

What about the EC50 (Zika virus [6]) of the same compound?
Its EC50 is 1.53 µM.

And the EC90 (Zika virus [6]; time 31 hrs)?
The EC90 was 5.77 µM.

And the CC50 at 21 h [24]?
The CC50 at 21 h was 144 µM.

Which inhibition at 33 µM (Zika virus [15]) does the source give for `O=C1[C@@H]2CCCN2[C@@H](c2ccco2)N1Nc1ccccc1` here?
Its inhibition at 33 µM is < 50%.

And the inhibition at 33 µM (Usutu virus [16])?
The inhibition at 33 µM was < 50%.
